An excerpt weighted towards active compounds, which were near 2% of everything screened.
TCR CD3 inh: inhibitors of human TCR-CD3 interaction, primary screen, biochemical, fluorescence, TAMRA-labeled TCR probe; inhibition, % at 9.4 µM; 360,000 tested, 0.37% active; T-cell receptor (TCR); AID 651800, 2012; in the data active means inhibition above about 19%;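 further: recombinant mutant TCR 2C K166C tagged with TAMRA read by polarization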
ARFGAP1 inh: inhibitors of rat ARFGAP1 GAP activity, primary screen, biochemical, fluorescence polarization, GDP tracer. 360,000 tested, 0.26% active. AID 651572, 2012. Arfgap1-stimulated ARF1 GTP hydrolysis, GDP FP detection. ADP-ribosylation factor GTPase-activating protein 1 (Rattus norvegicus), Q62848. inhibition, % at 16.5 µM;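 active means inhibition above a per-plate limit, mean inhibition of low control wells plus 3 SD, cut at about 25% in these data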
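Replicates: Single well per compound | Assay system: Truncated rat Arfgap1 GAP domain | Control set: No-Arfgap1 wells (100%) versus DMSO full-reaction wells (0%) | Times: Enzyme reaction 120 min at 25 °C after 20 min preincubation | Reagent: Human ARF1(Δ1-17)-GTP substrate | Measured by: Tracer-displacement fluorescence polarization with EDTA stop, 620/688 nm | Measure: Percent inhibition of Arfgap1-stimulated GTP hydrolysis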
LEDGF integ inh: blockers of LEDGF/p75-dependent integrase strand transfer – biochemical, TR-FRET, high throughput, primary screen; TR-FRET IN-LEDGF/p75 DNA integration, Eu/Cy5; inhibition, % at 3.7 µM; 370,000 tested, 0.64% active; AID 743269, 2014;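 active means inhibition above the screen-wide mean plus 3 SD, cut at about 13% in these data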;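 further: signal is the Cy5 over europium emission ratio at 671 and 618 nm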
MBD2 inh: inhibitors of MBD2 binding to methylated DNA, primary screen, biochemical, TR-FRET, DNA-binding domain, human | Methyl-CpG-binding domain protein 2 (Homo sapiens), Q9UBB5 | MBD2 binding to methylated oligonucleotide | inhibition, % at 4.4 µM | 370,000 tested, 0.31% active | AID 686964, 2013; in the data active means inhibition above about 13%
ASAP1 inh: inhibitors of human ASAP1 ArfGAP activity, primary screen, biochemical, fluorescence polarization; ASAP1-stimulated ARF1 GTP hydrolysis, GDP FP detection; inhibition, % at 16.5 µM; 360,000 tested, 0.19% active; AID 624377, 2012; in the data active means inhibition above about 25%
Target sequence (Q9ULH1 325-724 limits assumed): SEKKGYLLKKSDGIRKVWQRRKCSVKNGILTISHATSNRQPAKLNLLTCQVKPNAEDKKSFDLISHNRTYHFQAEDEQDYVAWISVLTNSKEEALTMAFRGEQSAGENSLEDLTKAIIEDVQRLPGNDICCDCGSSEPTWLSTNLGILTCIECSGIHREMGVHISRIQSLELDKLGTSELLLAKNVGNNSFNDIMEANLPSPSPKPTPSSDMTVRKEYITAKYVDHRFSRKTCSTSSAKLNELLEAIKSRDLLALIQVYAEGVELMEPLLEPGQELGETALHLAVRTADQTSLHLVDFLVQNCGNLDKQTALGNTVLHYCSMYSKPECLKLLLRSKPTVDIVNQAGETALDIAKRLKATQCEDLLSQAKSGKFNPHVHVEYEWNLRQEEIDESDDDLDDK
UHRF1 binding: UHRF1 methylated DNA binding inhibitors, primary screen, counter-screen for MBD2 inhibitor project, biochemical, TR-FRET, human UHRF1, single concentration. 370,000 tested, 0.75% active. AID 687016, 2013. UHRF1 binding to methylated oligo. inhibition, % at 4.4 µM; in the data active means inhibition above about 21%;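 further: UHRF1 SRA domain binding a hemimethylated CpG hairpin DNA probe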
UHRF1 ctr MBD2: UHRF1 methylated DNA binding inhibitors, counter-screen for MBD2 inhibitor project, biochemical, TR-FRET, human UHRF1. AID 720530, 2013. inhibition, % at 4.4 µM. UHRF1 binding to methylated oligonucleotide. shares compounds with MBD2 inh. 1,000 tested, 25% active; in the data active means inhibition above about 21%;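 further: UHRF1 SRA domain binding a labeled hemimethylated CpG hairpin DNA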
MBD2 DBD conf: inhibitors of MBD2 binding to methylated DNA, confirmation, biochemical, TR-FRET, DNA-binding domain, human; TR-FRET MBD2-DBD binding to methylated oligonucleotide; shares compounds with MBD2 inh; 1,000 tested, 26% active; inhibition, % at 4.4 µM
IN multimer act: HIV-1 IN multimer formation enhancers, counter-screen for LEDGF/p75 integration inhibitor project, biochemical, TR-FRET | activation, % at 7.7 µM | TR-FRET HIV-1 integrase multimerization | 2,000 tested, 17% active | shares compounds with LEDGF integ inh | AID 1053131, 2014; in the data active means activation above about 8.9%
TRFRET interf: TR-FRET optical interference artefacts, confirmation, artefact control for LEDGF/p75-dependent integration inhibitor project, biochemical, HIV-1 IN multimerization; inhibition, % at 7.7 µM; shares compounds with LEDGF integ inh; TR-FRET optical interference counterscreen; 2,000 tested, under 10 active;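 active means inhibition above the mean over all tested compounds plus 3 SD, which no compound reached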
IN-LEDGF confirm: inhibitors of HIV-1 IN-LEDGF/p75 DNA integration, confirmation, biochemical, TR-FRET; AID 1053136, 2014; 2,000 tested, 36% active; inhibition, % at 3.7 µM; shares compounds with LEDGF integ inh; TR-FRET LEDGF/p75-dependent HIV-1 integration
Hits are given with their value; - = inactive; . = no result given. Unless noted, no stated cut-off is given here; in the data, active means inhibition above about 14%; inactive means the rest.

SMILES	TCR CD3 inh	ARFGAP1 inh	LEDGF integ inh	MBD2 inh	ASAP1 inh	UHRF1 binding	UHRF1 ctr MBD2	MBD2 DBD conf	IN multimer act	TRFRET interf	IN-LEDGF confirm
CC(=O)Nc1ccc(S(=O)(=O)NC2C3(C)CCC(C3)C2(C)C)cc1 (stereo not given)	-	-	-	-	-	-	.	.	.	.	.
COC(=O)NNC(=O)COc1ccc2ccccc2c1Br	-	-	-	-	-	-	.	.	.	.	.
O=C1c2cccc(NCCCNCCO)c2C(=O)c2cccc(NCCCNCCO)c21	-	-	15.7	104.7	-	92.5	82.2	101.7	17.6	-	13.4
O=C(CCN1C(=O)/C(=C/c2ccco2)SC1=S)Nc1ccc(O)cc1C(=O)O	-	-	78.1	68.4	-	94.6	37.9	-	19.3	-	46.0
CC1(C(=O)Nc2cccc3ccccc23)CCN1C(=O)C1(c2ccccc2)CCCC1 (stereo not given)	-	-	-	-	-	-	.	.	.	.	.
CC(COc1ccc(C#N)c(F)c1)CN1CCC(C(O)(c2ccccc2)c2ccccc2)CC1 (stereo not given)	.	.	-	-	.	-	.	.	.	.	.
COc1ccc(OC)c(N2C(=O)[C@@H]3C(c4ccccc4Cl)=NO[C@@H]3C2=O)c1	-	-	22.9	25.6	-	66.9	38.2	18.0	-	-	26.0
COc1ccc(Br)cc1/C=c1\sc2nc(-c3ccco3)nn2c1=O	-	-	24.3	23.2	-	71.2	21.8	-	-	-	15.1
CC(=O)C1=CCC(c2ccccc2)N(S(C)(=O)=O)C1 (stereo not given)	-	-	-	-	-	-	.	.	.	.	.
O=C(CCCN1C(=O)/C(=C/c2ccco2)SC1=S)Nc1ccccc1C(=O)O	-	-	38.5	26.7	-	81.7	51.7	15.8	9.7	-	26.5
COC(=O)c1sc2nc(-c3ccco3)ccc2c1N	-	-	51.8	16.1	-	55.1	-	-	-	-	-
OC(Cc1cccnc1)(c1ccccc1)c1ccccc1	-	-	-	-	-	-	.	.	.	.	.
CC(C)(C)OC(=O)N1CCC(CNC(=O)c2cccs2)CC1	-	-	-	-	-	-	.	.	.	.	.
CC(=O)Nc1ccc2c(c1)C(=O)N(C)[C@H]1CC[C@H](CC(=O)NCc3ccc(F)cc3)O[C@@H]1CO2	.	.	-	-	.	-	.	.	.	.	.
COc1cc2nc(Nc3ccc(C)c(Cl)c3)nc(N)c2cc1OC	-	-	-	-	-	-	.	.	.	.	.
O=Cc1cccc(OC(=O)/C=C/c2ccco2)c1	-	-	15.7	17.4	-	48.2	48.1	24.6	11.1	-	35.6
